Results published in ChEMBL document CHEMBL1140809, “Design, synthesis, and biological evaluation of human sialidase inhibitors. Part 1: selective inhibitors of lysosomal sialidase (NEU1)” (Bioorg Med Chem Lett, 2008).

Experiments:
Assay type in all cases: cell-based
[1] = target: T1, Sialidase-4 (Homo sapiens, UniProt Q8WWR8); assay: Inhibition of human NEU4 expressed in HEK293 cells
T1 sequence (Q8WWR8 whole entry): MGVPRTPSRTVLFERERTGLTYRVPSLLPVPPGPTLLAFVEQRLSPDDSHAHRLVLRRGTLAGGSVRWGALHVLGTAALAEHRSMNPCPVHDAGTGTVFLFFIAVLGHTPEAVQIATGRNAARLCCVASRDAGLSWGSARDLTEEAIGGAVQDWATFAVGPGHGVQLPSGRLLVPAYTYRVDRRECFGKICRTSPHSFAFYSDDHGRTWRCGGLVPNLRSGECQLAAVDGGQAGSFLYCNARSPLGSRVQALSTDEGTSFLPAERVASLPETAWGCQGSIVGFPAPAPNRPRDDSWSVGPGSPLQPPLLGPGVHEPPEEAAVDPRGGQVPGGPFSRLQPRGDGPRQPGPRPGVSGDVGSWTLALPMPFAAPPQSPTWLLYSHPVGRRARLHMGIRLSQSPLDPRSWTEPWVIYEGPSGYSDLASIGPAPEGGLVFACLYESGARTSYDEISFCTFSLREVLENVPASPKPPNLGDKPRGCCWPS
Method in brief: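 Human NEU4 (full-length cDNA) transiently expressed in HEK-293 cells, with cell homogenates as the enzyme source. Substrate: 4MU-NeuAc. One unit (nmol/h) of enzyme incubated 30–60 min. Four concentrations tested (0.05, 0.1, 0.5, 1). IC50 derived by non-linear regression of concentration–inhibition curves.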

[2] = target: T2, Sialidase-3 (Homo sapiens, UniProt Q9UQ49); assay: Inhibition of human NEU3 expressed in HEK293 cells
T2 sequence (Q9UQ49 whole entry): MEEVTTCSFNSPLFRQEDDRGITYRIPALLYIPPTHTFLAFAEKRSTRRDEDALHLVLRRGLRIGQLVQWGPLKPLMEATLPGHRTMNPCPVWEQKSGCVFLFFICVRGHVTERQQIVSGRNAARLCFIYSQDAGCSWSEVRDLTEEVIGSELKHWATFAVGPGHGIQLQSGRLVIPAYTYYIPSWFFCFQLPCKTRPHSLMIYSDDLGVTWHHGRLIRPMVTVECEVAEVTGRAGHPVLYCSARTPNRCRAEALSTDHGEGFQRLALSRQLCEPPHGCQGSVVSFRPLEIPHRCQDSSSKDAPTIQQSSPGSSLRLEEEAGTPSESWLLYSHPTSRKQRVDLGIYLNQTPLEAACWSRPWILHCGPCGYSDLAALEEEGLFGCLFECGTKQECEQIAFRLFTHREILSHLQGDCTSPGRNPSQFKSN
Method in brief: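 Enzyme source: homogenates of HEK-293 cells transiently transfected with full-length human NEU3 cDNA. Substrate: mixed gangliosides. One unit (nmol/h) of enzyme incubated 30–60 min. Four test concentrations (0.05, 0.1, 0.5, 1). IC50 derived by non-linear regression of concentration–inhibition curves.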

[3] = target: Sialidase-1 (Homo sapiens, UniProt Q99519); assay: Inhibition of human NEU1 expressed in HEK293 cells
Method in brief: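 Homogenates of HEK-293 cells transiently co-transfected with full-length human NEU1 cDNA plus protective protein cDNA. Substrate: 4MU-NeuAc. One unit (nmol/h) of enzyme incubated 30–60 min. Each compound tested at four concentrations (0.05, 0.1, 0.5, 1). IC50 derived by non-linear regression of concentration–inhibition curves.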

IC50 [1]	IC50 [2]	IC50 [3]	SMILES
> 1000 µM	> 1000 µM	565 µM	CC(=O)N[C@H]1[C@H]([C@@H](O)[C@@H](O)CNC(=O)CC(C)C)OC(C(=O)O)=C[C@@H]1O
> 1000 µM	> 1000 µM	135 µM	CC(=O)N[C@H]1[C@H]([C@@H](O)[C@@H](O)CNC(=O)C2CCCC2)OC(C(=O)O)=C[C@@H]1O
810 µM	320 µM	13 µM	CC(=O)N[C@H]1[C@H]([C@@H](O)[C@@H](O)CNC(=O)c2ccccc2)OC(C(=O)O)=C[C@@H]1O
–	> 1000 µM	32 µM	CCCC(=O)NC[C@H](O)[C@H](O)[C@@H]1OC(C(=O)O)=C[C@H](O)[C@H]1NC(C)=O
> 1000 µM	> 1000 µM	–	CC(=O)N[C@H]1[C@H]([C@@H](O)[C@@H](O)CNC(=O)C(C)C)OC(C(=O)O)=C[C@@H]1O
> 1000 µM	> 1000 µM	> 1000 µM	CCC(C)CC(=O)NC[C@H](O)[C@H](O)[C@@H]1OC(C(=O)O)=C[C@H](O)[C@H]1NC(C)=O (stereo partly specified)
> 1000 µM	> 1000 µM	> 1000 µM	CC(=O)N[C@H]1[C@H]([C@@H](O)[C@@H](O)CNC(=O)C(C)(C)C)OC(C(=O)O)=C[C@@H]1O
> 1000 µM	–	–	CCCCC(=O)NC[C@H](O)[C@H](O)[C@@H]1OC(C(=O)O)=C[C@H](O)[C@H]1NC(C)=O
825 µM	> 1000 µM	680 µM	CC(=O)N[C@H]1[C@H]([C@@H](O)[C@@H](O)CNC(=O)C2CC2)OC(C(=O)O)=C[C@@H]1O
580 µM	> 1000 µM	58 µM	CC(=O)NC[C@H](O)[C@H](O)[C@@H]1OC(C(=O)O)=C[C@H](O)[C@H]1NC(C)=O
